Results reported in ChEMBL document CHEMBL5329173, “Proline pre-conditioning of Jurkat cells improves recovery after cryopreservation” (RSC Med Chem, 2023).
Active and inactive are the calls of the source. The rule behind the calls is not given here.

Columns and labels:
Jurkat E6.1 [1] = assay: (§1) Effect of compound on cryopreserved human Jurkat E6.1 cells recovery assessed as increase in post-thaw cell recovery at 200 mM preincubated for 24 hrs followed by media replacement and cryopreserved at -1 degreeC/min to -80 degreeC/min and measured after 24 hrs post-thaw by trypan blue exclusion method (Rvb=63 %); format: functional
Method in brief: (§2)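 Cells were pre-incubated 24 h in medium with amino acid at the stated density, then the medium was replaced with fresh additive-free medium. Cells were adjusted to 1 × 10^6 cells per mL and held 10 min at room temperature in medium with 5% DMSO. They were cooled at −1 °C min−1 to −80 °C and stored ≥24 h. Thawing was 5 min in a 37 °C water bath, followed by culture at 37 °C, 5% CO2. Recovery relative to pre-freeze count was determined by trypan blue exclusion.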

[2] = Cytotoxicity against human Jurkat E6.1 cells assessed as cell growth inhibition at 200 mM incubated for 24 hrs by trypan blue exclusion method relative to control; format: toxicity, cell-based; conditions: read-out: Activity
Method in brief: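 Amino acid additives dissolved in complete Advanced RPMI 1640 (base medium contains 0.17 mM L-proline, 0.10 mM L-alanine) and sterile filtered. Jurkat cells seeded at 1 × 10^6 mL−1 and held 24 h at 37 °C, 5% CO2 without freezing. Counts taken every 4 h, with live/dead scored by trypan blue exclusion on an automated counter. Growth and viability were compared with additive-free medium; mean ± SD of independent experiments.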

Jurkat E6.1 [3] = assay: as §1, with “cell recovery at 0.5 millions/ml cell density at 200” for “cell recovery at 200”, “exclusion method” for “exclusion method (Rvb=63 %)”; format: functional; method in brief: as §2
Jurkat E6.1 [4] = assay: as §1, with “cell recovery at 0.8 millions/ml cell density at 200” for “cell recovery at 200”, “exclusion method” for “exclusion method (Rvb=63 %)”; format: functional, cell-based; method in brief: as §2
Jurkat E6.1 [5] = assay: Cytotoxicity against human Jurkat E6.1 cells assessed as decrease in metabolic activity at 200 mM incubated for 24 hrs by resazurin assay; format: toxicity, cell-based; conditions: jurkat e6.1, 24 h, 200000 µM
Method in brief: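 Cells were incubated 24 h at 37 °C in medium containing 200 mM additive, then readjusted to 1 × 10^6 cells per mL. They were resuspended in resazurin solution made in additive-free complete medium and incubated 3 or 4 h at 37 °C. Fluorescence was read at 590/35 nm emission and expressed as % of untreated control. Mean ± SD, at least three independent experiments.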

[6] = Cytotoxicity against human Jurkat E6.1 cells assessed as cell growth inhibition at 100 mM incubated for 24 hrs by trypan blue exclusion method relative to control

Compound	Activity (Jurkat E6.1 [1]) [%]	inhibition at 24 h, 200000 µM [2] [%]	Activity (Jurkat E6.1 [3]) [%]	Activity (Jurkat E6.1 [4])	Activity (Jurkat E6.1 [5])	inhibition at 24 h, 100000 µM [6] [%]
C[C@H](N)C(=O)O [ALANINE]	49	72	83	Active	Non-Toxic	–
O=C(O)[C@H]1CCCN1 [D-PROLINE]	52	107	–	–	Toxic	–
O=C(O)[C@@H]1CCCN1 [PROLINE]	70	46	77	Active	Non-Toxic	34
